Data: ChEMBL document CHEMBL1137768, “Synthesis and in vitro anti Mycobacterium tuberculosis activity of a series of phthalimide derivatives” (Bioorg Med Chem, 2009)
≈ marks a conversion by molar mass, not a printed value.

Tests used:
J774 = experiment: Cytotoxicity against mouse J774 cells after 24 hrs; type: cell-based; conditions: J774, 24 h
How it was run: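 J774 cells kept in RPMI with 10% FBS at 37 °C, 5% CO2, then seeded and allowed to adhere for 24 h. Exposed 24 h to compound at 625 down to 0.6 (twofold series). Resazurin added for 6 h and fluorescence read at 530/590 nm. IC50 taken as concentration giving 50% viability relative to control.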

[1] = tested on: Mycobacterium tuberculosis; experiment: Antimycobacterial activity against Mycobacterium tuberculosis H37Rv ATCC 27294 after 7 days by Microplate Alamar blue assay; type: functional; conditions: H37Rv ATCC 27294, 168 h
How it was run: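 DMSO stocks diluted in Middlebrook 7H9 with OADC to final 0.15–250 µg/mL. Inoculum matched to McFarland No. 1, diluted 1:25, then added with compound in 96-well plates. Triplicates incubated 7 days at 37 °C, then resazurin added. Fluorescence read at 530/590 nm. MIC = lowest concentration giving 90% growth inhibition. Isoniazid standard run each time.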

Structure (SMILES) | IC50 (J774) [µg/mL] | MIC [1] [µg/mL]
O=C(NN1C(=O)c2ccccc2C1=O)c1ccncc1 | 625 (≈ 2340 µM) | 5 (≈ 18.7 µM)
Cc1ccnc(NS(=O)(=O)c2ccc(N3C(=O)c4ccccc4C3=O)cc2)n1 | – | > 250
COc1cnc(NS(=O)(=O)c2ccc(N3C(=O)c4ccccc4C3=O)cc2)nc1 | – | > 250
Cc1cc(NS(=O)(=O)c2ccc(N3C(=O)c4ccccc4C3=O)cc2)no1 | – | 125 (≈ 326 µM)
Nc1ccc(S(=O)(=O)c2ccc(N3C(=O)c4ccccc4C3=O)cc2)cc1 | 312 (≈ 826 µM) | 7.8 (≈ 20.6 µM)
O=C1c2ccccc2C(=O)N1c1ccc(S(=O)(=O)Nc2ccccn2)cc1 | – | > 250
O=C1c2ccccc2C(=O)N1c1ccc(S(=O)(=O)Nc2ncccn2)cc1 | 312 (≈ 822 µM) | 3.9 (≈ 10.3 µM)
Cc1cc(C)nc(NS(=O)(=O)c2ccc(N3C(=O)c4ccccc4C3=O)cc2)n1 | – | > 250
O=C1c2ccccc2C(=O)N1c1ccc(S(=O)(=O)c2ccc(N3C(=O)c4ccccc4C3=O)cc2)cc1 | – | > 250
NS(=O)(=O)c1ccc(N2C(=O)c3ccccc3C2=O)cc1 | – | > 250
N=C(N)NS(=O)(=O)c1ccc(N2C(=O)c3ccccc3C2=O)cc1 | – | 125 (≈ 363 µM)
NNC(=O)c1ccncc1 [ISONIAZID] | – | 0.02 (≈ 0.146 µM)
